A short description of data set [1]: Cmin in New Zealand White rabbit infected with glycopeptide-intermediate Staphylococcus aureus after 24 hrs. The format is ADME, organism-based, Oryctolagus cuniculus. To be noted: in vivo, read-out: Cmin. In a few lines: (§1)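 Trough serum concentrations were taken in rabbits with catheter-induced aortic valve endocarditis. Infection was 1 ml i.v. via the marginal ear vein: 7 × 10^5 CFU/ml for MRSA or 8 × 10^5 CFU/ml for GISA. Human-simulating pump infusion started 18 h after infection and ran 48 h. Daptomycin was assayed by M. luteus bioassay, vancomycin by immunoturbidimetry.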

Data set [2] relates to Staphylococcus aureus. As to the kind of experiment: Antimicrobial activity against methicillin-resistant Staphylococcus aureus after 72 hrs by Etest. The format is functional.
Data set [3] concerns Staphylococcus aureus. As to the kind of experiment: Bacteriostatic activity against methicillin-resistant Staphylococcus aureus 277 at 0.5 to 4 times MIC by time-kill experiment. The format is functional, organism-based. Put shortly: (§2)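 Time-kill curves per CLSI, run in duplicate. Inoculum was 10^5 CFU/ml, with drug at 0.5–4× MIC. Viable counts were taken at 0, 4 and 24 h. Bactericidal was defined as a ≥3-log CFU reduction at 24 h versus the initial inoculum.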

Data set [4] has as its system Staphylococcus aureus. In words: Bacteriostatic activity against glycopeptide-intermediate Staphylococcus aureus ATCC 700788 at 0.5 to 4 times MIC by time-kill experiment. The class given is functional, organism-based. Put shortly:
as §2

Data set [5] in a line: Terminal half-life in human serum at 1 g, iv administered every 12 hrs. The class given is ADME, organism-based.
The nature of data set [6]: Terminal half-life in New Zealand White rabbit at 1 g, iv administered every 12 hrs. The format is ADME, organism-based, Oryctolagus cuniculus. To be noted: in vivo. In a few lines:
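The vancomycin line simulated 1 g i.v. q 12 h (30 mg/kg/day in 2 doses). The daptomycin line simulated 6 mg/kg q 24 h. Parameters came from an open 2-compartment model. Daptomycin was measured by disk-plate bioassay with Micrococcus luteus ATCC 9341 (sensitivity 0.5 µg/ml). Vancomycin was measured by latex-boosted immunoturbidimetry (LOD 0.8 µg/ml).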

Data set [7] is described as follows: Plasma protein binding in New Zealand White rabbit plasma at 1 g, iv administered every 12 hrs. The format is ADME, organism-based, Oryctolagus cuniculus. Particulars: read-out: PPB (converted).
The nature of data set [8]: Cmin in New Zealand White rabbit infected with methicillin-resistant Staphylococcus aureus after 24 hrs. Particulars: in vivo, read-out: Cmin. The format is ADME, organism-based, Oryctolagus cuniculus. In a few lines:
as §1

Data set [9] deals with Staphylococcus aureus. As to the kind of experiment: Antimicrobial activity against glycopeptide-intermediate Staphylococcus aureus ATCC 700788 by microdilution method. The class given is functional. Put shortly:
(§3)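 Broth microdilution MIC and MBC per CLSI in cation-adjusted Mueller-Hinton broth. For daptomycin, the broth was adjusted to 50 µg/ml calcium. S. aureus ATCC 29213 was the control strain.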
On the technique in general: Dilution methods test growth across graded concentrations, often in twofold steps.

Data set [10] concerns Staphylococcus aureus. In words: Antimicrobial activity against methicillin-resistant Staphylococcus aureus by Etest. The class given is functional.
The test system of data set [11] is Staphylococcus aureus. As to the kind of experiment: Bactericidal activity against methicillin-resistant Staphylococcus aureus 277 at 0.5 to 4 times MIC by time-kill experiment. The class given is functional, organism-based. In a few lines:
as §2

Data set [12] deals with Staphylococcus aureus. As to the kind of experiment: Bactericidal activity against glycopeptide-intermediate Staphylococcus aureus ATCC 700788 at 0.5 to 4 times MIC by time-kill experiment. The class given is functional, organism-based. Put shortly: as §2
Data set [13] is described as follows: Cmax in human serum at 6 mg/kg, iv administered every 24 hrs. The format is ADME, organism-based. Also on record: dose 6 mg/kg, route intravenous.
A short description of data set [14]: Terminal half-life in human serum at 6 mg/kg, iv administered every 24 hrs. Also on record: dose 6 mg/kg, route intravenous. The format is ADME, organism-based.
Data set [15] in a line: AUC in human serum at 6 mg/kg, iv administered every 24 hrs. The format is ADME, organism-based. Details: dose 6 mg/kg, route intravenous.
The nature of data set [16]: Plasma protein binding in human serum at 6 mg/kg, iv administered every 24 hrs. The format is ADME, organism-based. Also on record: dose 6 mg/kg, route intravenous. Particulars: read-out: PPB (converted).
Data set [17] is described as follows: Plasma protein binding in New Zealand White rabbit plasma at 6 mg/kg, iv administered every 24 hrs. Also on record: dose 6 mg/kg, route intravenous. The class given is ADME, organism-based, Oryctolagus cuniculus. Particulars: read-out: PPB (converted).
For data set [18], the system named is Staphylococcus aureus. As to the kind of experiment: Antimicrobial activity against methicillin-resistant Staphylococcus aureus 277 by microdilution method. The format is functional. Put shortly: as §3

In brackets after ≈: the same amount, converted by molar mass. Activity calls are given as the source filed them.

For orientation: MIC means the lowest concentration found to suppress growth. High values mean weaker potency, low ones greater potency. Broadly, the half-life is the time in which the quantity being followed falls by half. A low value points to rapid decline. The term MBC denotes the lowest tested concentration that kills the bacteria rather than only halting them. The term Cmax denotes the maximum level reached in the sampled fluid or tissue. What is called AUC is the area under the concentration-time curve, a measure of exposure.

Consider `CN[C@H](CC(C)C)C(=O)N[C@H]1C(=O)N[C@@H](CC(N)=O)C(=O)N[C@H]2C(=O)N[C@H]3C(=O)N[C@H](C(=O)N[C@H](C(=O)O)c4cc(O)cc(O)c4-c4cc3ccc4O)[C@H](O)c3ccc(c(Cl)c3)Oc3cc2cc(c3O[C@@H]2O[C@H](CO)[C@@H](O)[C@H](O)[C@H]2O[C@H]2C[C@](C)(N)[C@H](O)[C@H](C)O2)Oc2ccc(cc2Cl)[C@H]1O` [VANCOMYCIN], for which the concentration at 24 h in data set [1] and in [8] was 20000 ng/mL throughout. In [2], this compound registered an MIC of 8 µg/mL (≈ 5.52 µM). The result in [3] and in data set [4] was Active. The half-life in data set [5] is 4.8 h; in data set [6], 1.3 h. The fraction unbound at 12 h in data set [7] is 0.35.

In [9], GENTAMICIN gave an MBC of 128 µg/mL and an MIC of 0.25 µg/mL.

Turning to `CCCCCCCCCC(=O)N[C@@H](Cc1c[nH]c2ccccc12)C(=O)N[C@H](CC(N)=O)C(=O)N[C@@H](CC(=O)O)C(=O)N[C@@H]1C(=O)NCC(=O)N[C@@H](CCCN)C(=O)N[C@@H](CC(=O)O)C(=O)N[C@H](C)C(=O)N[C@@H](CC(=O)O)C(=O)NCC(=O)N[C@H](CO)C(=O)N[C@@H]([C@H](C)CC(=O)O)C(=O)N[C@@H](CC(=O)c2ccccc2N)C(=O)O[C@@H]1C`, the MIC in data set [10] came to 0.12 µg/mL (≈ 0.074 µM); in data set [2], 0.5 µg/mL (≈ 0.309 µM); in [18] it was 0.12 µg/mL (≈ 0.074 µM); in data set [9], 0.5 µg/mL (≈ 0.309 µM). Further, the result in [11] and in data set [12] was Active. The compound further came in with a Cmax in data set [13] of 86000 ng/mL. In addition, in [14], the half-life was 9.5 h. The compound further had an AUC at 24 h in [15] of 974 µg·h/mL. The fraction unbound at 24 h is 0.08 in [16] and 0.1 in data set [17]. In data set [9], this compound returned an MBC of 1 µg/mL (≈ 0.617 µM).

The values above are taken from ChEMBL document CHEMBL1275432, “Daptomycin is effective in treatment of experimental endocarditis due to methicillin-resistant and glycopeptide-intermediate Staphylococcus aureus” (Antimicrob Agents Chemother, 2008).
